Screens as filed in PubChem.
HSF1 activator = increases HSF-1 driven luciferase reporter signal; activation, % at 9 µM; NIH3T3-HGL HSF-1 luciferase reporter, MG132, 8 h; 100% = twice DMSO control signal; 300,000 compounds, 1.7% hits;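 active = mean replicate activation of at least 50% with a set share of replicates each reaching 50%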
T cruzi repl = blocks replication of Trypanosoma cruzi | inhibition, % (test concentration not listed) | T. cruzi beta-gal in NIH3T3, luminescence, 90 h | 300,000 compounds, 1.4% hits;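 active = mean inhibition across valid replicates above about 55%, limit read from the data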;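 note: signal also drops with host cell toxicity which is not excluded here; higher percent means less beta-gal luminescence so fewer parasites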
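Test system: β-gal T. cruzi (Tulahuen C4) inside NIH/3T3 cells / Quantity: 5,000 cells/well / Measured by: luminescence from GalScreen with 0.05% NP40, read after 60 min / Medium: DMEM plus 2% FBS / Measure: parasite load inhibition, % / Reagent: Tulahuen C4 trypomastigotes, 5000/well / Schedule: co-culture of at least 90 h after 3 h attachment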
L major viab = reduces viability of Leishmania major promastigotes. resazurin fluorescence viability. AID 1063. 200,000 compounds, 9% hits. inhibition, % at 10 µM; in the data active = inhibition above about 50%;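 note: promastigotes grown with compound for 44 hours at 28 °C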
HSF1 inh = HSF1 inhibition; NIH3T3-HGL HSE-luciferase, MG132-induced, luminescence 8 h; active compounds read low; activity change, negative = inhibition, % at 7.5 µM (by protocol); 300,000 compounds, 0.77% hits; AID 2098;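 active = more than half of replicate wells show activity change below -50%, luminescence cut by over half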;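 note: luciferase reports HSF-1 transcriptional activity via heat shock element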
Hsp70 activator = switches on Hsp70 transcription. 200,000 compounds, 0.04% hits. HeLa Hsp70 promoter luciferase reporter, luminescence; scaled: vehicle 0, proteasome-inhibitor control 100%. activation, % at 10 µM. AID 1203;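 active = activation above the mean across all tested compounds plus 3 SD, cutoff set per campaign, cut at about 5.5% in these data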
Each line names hits and unclear results; the compound was inactive in the other large screens. The entries come from a sample that favours hits as a whole.

Cc1noc(C)c1CSc1nc2ccccc2s1	none
CN(C)c1ccc(/C=C/c2cc[n+](C)cc2)cc1	T cruzi repl 85, L major viab 99
O=C(CC1S/C(=N/N=C/c2c[nH]c3ccccc23)NC1=O)Nc1ccccc1 (stereo not given)	L major viab 79
CC(=O)n1cc([C@@H]2C=C(C(=O)NCc3ccccc3)O[C@H](OCc3ccc(CO)cc3)C2)c2ccccc21	none (no result: L major viab, Hsp70 activator)
CC(=O)Nc1ccc(S(=O)(=O)N(C)CC(=O)OCC(=O)N(C)c2ccccc2)cc1	none (no result: L major viab, Hsp70 activator)
CS(=O)(=O)N1CCN=C1SCc1ccc([N+](=O)[O-])cc1	none
CC(C)CC(=O)NC(=S)Nc1ccc(S(=O)(=O)NC(C)(C)C)cc1	L major viab 62
Cc1nc2sccn2c(=O)c1S(=O)(=O)NCC(C)c1ccccc1 (stereo not given)	none (no result: L major viab, Hsp70 activator)
O=C(Nc1nccs1)c1ccc(-c2ccc(F)cc2)o1	HSF1 activator 72.8
Cc1ccc(CN2CCC(c3cc(-c4cccs4)n[nH]3)CC2)cc1	T cruzi repl inconclusive, L major viab 94
COc1ccc(-c2cn(-c3ccccc3)nc2CO)cc1	HSF1 inh -89 (no result: L major viab, Hsp70 activator)
O=C(NCc1ccco1)/C(=C\C=C\c1ccccc1)NC(=O)c1ccccc1Br	none
COc1cc(/C=C/C(=O)Nc2cc(C(F)(F)F)ccc2Cl)cc(OC)c1OC	L major viab 67
N#Cc1ncc(Cc2ccccc2)nc1C#N	HSF1 activator 97 (no result: L major viab, Hsp70 activator)
O=C(COC(=O)CCc1nc2ccccc2c(=O)[nH]1)NC(=O)NC1CCCC1	L major viab 52.8
COc1ccc(CC(=O)NC2CC(C)(C)NC(C)(C)C2)cc1	none
Cc1csc(NC(=O)Cc2coc3cc(C)c(C(C)C)cc23)n1	none
CC(C)c1nc(N2CCN(C(=O)c3ccco3)CC2)c(C#N)c2c1COC(C)(C)C2	none (no result: L major viab, Hsp70 activator)
O=c1oc(Nc2cccc(Cl)c2)nc2ccccc12	HSF1 activator 67
CCCCOC(=O)Cn1c(=O)n(CC(=O)OCCCC)c2ccccc21	none
Cc1ccc2nc(NC(=O)CSc3nncc(=O)n3N)sc2c1	none
CNC(=S)N(CCc1c(C)[nH]c2ccc(C)cc12)Cc1cccs1	none
C[N+](C)=C1SCC(C)(/C=N/O)S1 (stereo not given)	none (no result: L major viab, Hsp70 activator)
O=C(CCl)Nc1cc(-c2ccccc2)nn1-c1ccccc1	L major viab 98
CC1(C)CC(N2CCCCC2)=CC(=[N+]2CCCCC2)C1	T cruzi repl 77, L major viab 100
O=C(/C=C/c1ccccc1Cl)c1ccc(O)cc1	none (no result: L major viab, Hsp70 activator)
Oc1ccc(N=Nc2ccc3c(c2)OCCO3)c2ncccc12	T cruzi repl 68 (no result: L major viab, Hsp70 activator)
Cc1ccc2c(C)nc(Nc3nc(CSc4nc5ccccc5[nH]4)cc(=O)[nH]3)nc2c1	L major viab 100
Cc1ccc(CNC(=S)N2CCOCC2)cc1	none
O=C(c1ccccc1F)N1CCCC(C(=O)N2CCc3ccccc3C2)C1 (stereo not given)	none (no result: L major viab, Hsp70 activator)
COc1ccc(CNC(=O)Nc2ccc3c(c2)N(C)C(=O)CS3)cc1	none
Cc1ccc(/C(O)=C2/C(=O)C(=O)N(Cc3cccnc3)C2c2ccccn2)cc1 (stereo not given)	none
CCOc1ccc(NC(=O)COc2ccc(C(=O)NCCc3ccccc3)cc2)cc1	none
Cc1cc2c(ncn2C)c(NS(=O)(=O)c2cc(Cl)ccc2Cl)c1C	HSF1 activator 140
O=C(CCN1CCN(C/C=C/c2ccccc2)CC1)Nc1ccccc1F	L major viab 97.2
COC(=O)c1cc(CNC(=O)c2cccc(Cl)c2)ccc1OC	none
CC(C)N(CCNCc1nnc(-c2ccccc2)o1)C(C)C	none
N=C1c2ccccc2CN1c1ccc(N2CCOCC2)c(S(=O)(=O)Nc2ccc(Cl)cc2)c1	none (no result: L major viab, Hsp70 activator)
CCc1ccccc1OCC(=O)Nc1nc(-c2cccnc2)cs1	T cruzi repl 78, L major viab 81
COc1ccccc1Oc1ccc(S(=O)(=O)N2CCOCC2)cc1S(=O)(=O)N1CCOCC1	none
CCc1nnc(NC(=O)CCN2C(=O)/C(=C/c3cc(OC)c(OC)c(OC)c3)SC2=S)s1	none (no result: L major viab, Hsp70 activator)
C=CCn1c(O)c(N=NC(=S)Nc2cccc(OC)c2)c2ccccc21	T cruzi repl 59.3, L major viab 97.7
COc1ccc(C2=C(Nc3ccc(C)cc3)c3ccccc3C2=O)cc1	L major viab 63.9
COc1cccc(C2CC(c3ccccc3)n3ncnc3N2)c1 (stereo not given)	HSF1 inh -77
Nc1c(Cl)cnn(-c2ccccc2)c1=O	none (no result: L major viab, Hsp70 activator)
O=C(CN(CC1CCCO1)C(=O)CNS(=O)(=O)c1ccc(F)cc1)NC1CCCC1 (stereo not given)	HSF1 activator 63 (no result: L major viab, Hsp70 activator)
COCCOC(=O)C1=C(C)NC(C)=C(C(=O)OCCOC)C1/C=C/c1ccccc1OC	HSF1 activator 77 (no result: L major viab, Hsp70 activator)
O=C(COc1ccccc1/C=C\c1[nH]c(=O)[nH]c(=O)c1[N+](=O)[O-])Nc1ccccc1	T cruzi repl 55.4
COc1ccc(Cn2c(C3CC3)nc3ccc(NC(C)=O)cc3c2=O)cc1	HSF1 activator 51
CCCn1c(C)cc(C(=O)COc2ccc(S(=O)(=O)N(CC)CC)cc2[N+](=O)[O-])c1C	L major viab 84
CCCCN(CC)CCNC(=O)c1nn(-c2ccc(OC)cc2)c(=O)c2c1c1ccccc1n2C	T cruzi repl 57
COC1CCN(C(=O)c2ccc(OC3CCN(Cc4ccccn4)CC3)cc2)CC1	none
O=C(CCCC(=O)N(c1ccc2c(c1)OCCO2)C(C(=O)NC1CCCCC1)c1ccc(Cl)cc1)Nc1ccccn1 (stereo not given)	L major viab 58.2, HSF1 inh -65.9
Cc1csc(NC(=O)CSc2nnc(-c3ccccn3)n2-c2ccc(C)c(C)c2)n1	L major viab 68.5
O=C(Cc1ccccc1)c1c[nH]c(C(=O)C(Cl)(Cl)Cl)c1	none (no result: L major viab, Hsp70 activator)
O=C(N/N=C/c1cn(-c2ccccc2)nc1-c1cc2ccccc2o1)c1cccnc1	L major viab 97
CC(Sc1nnc(-c2ccncc2)n1C)C(=O)NCC1CCCO1 (stereo not given)	none (no result: L major viab, Hsp70 activator)
CN1CCN(c2ccc(S(=O)(=O)N3CCCCC3)cc2NC(=O)c2ccc(C#N)cc2)CC1	T cruzi repl 56
CCOc1ccc(-n2c(SCc3nc(-c4ccc(C)cc4)no3)nnc2-c2ccncc2)cc1	T cruzi repl 58
O=S(=O)([O-])CCC[n+]1c(/C=C\Nc2ccccc2)oc2ccc(-c3ccccc3)cc21	none
O=C(CCc1nnc2ccc(NCc3ccco3)nn12)Nc1ccc(F)cc1F	none (no result: L major viab, Hsp70 activator)
Cc1cc(OCCn2ccnc2)cc(C(C)C)c1	L major viab 92
Cc1ccc(OCCC(=O)Nc2ccc(F)c(F)c2)cc1	none
CCOC(=O)c1c(CN(C)C)n(C)c2ccc(OC(C)=O)cc12	L major viab 67, HSF1 inh inconclusive
Cc1c(N/C(=N/S(=O)(=O)c2ccc(Cl)cc2)c2ccccc2)c(=O)n(-c2ccccc2)n1C	none
